The values that follow come from ChEMBL document CHEMBL4368881, “A β-glucuronidase-responsive albumin-binding prodrug programmed for the double release of monomethyl auristatin E” (Medchemcomm, 2018).

Data set [1] in a line: Toxicity in athymic Balb/c mouse xenografted with human LS174T cells assessed as effect on body weight at 2 mg/kg, iv administered on day 17 and 24 measured three times a week. Format: organism-based. The settings on record: in vivo. The method in brief: (§1)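 LS174T subcutaneous xenografts (1x10⁶ cells in PBS/50 % Matrigel) were set up in eight-week-old male nude mice. Groups of 6 received iv injections in PBS–2 % DMSO, with a vehicle control group. Body weight was recorded three times weekly. Mice were euthanized when tumor volume exceeded 2 cm³.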

Data set [2] has as its system LS174T. Kind of data set: Antitumor activity against human LS174T cells xenografted in athymic Balb/c mouse assessed as tumor growth inhibition at 2 mg/kg, iv administered on day 17 and 24. It is filed as functional, organism-based. The method in brief:
(§2)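 Eight-week-old male nude mice were implanted subcutaneously in the dorsal flank with 1x10⁶ LS174T cells in PBS/50 % Matrigel (day 0). Mice were randomized into groups of 6 and given iv doses in PBS–2 % DMSO, with a vehicle-injected control group. Tumor length and width were measured by caliper three times weekly; volume = length x width²/2.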
A general note: Xenograft models place foreign cells or tissue in a host animal.

The test system of data set [3] is LS174T. Kind of data set: Inhibition of anchorage-independent colony formation in 3D culture of human LS174T cells at 5 nM measured after 3 days by soft agar colony formation assay. Format: functional, cell-based. The method in brief: (§3)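 LS174T cells (early passage, <10) were grown in EMEM with 10 % FBS. 20x10³ isolated cells were seeded in 0.35 % agarose over a 0.6 % agarose base layer. Colonies grew for 10 days, with fresh medium every 3 days. They were then treated for 3 days at 5 nM, without or with β-glucuronidase (3700 U/well). Colony size was measured by macroscope imaging; mean ± s.e.m. of 5 independent experiments.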

The test system of data set [4] is LS174T. The experiment in a line: Inhibition of anchorage-independent colony formation in 3D culture of human LS174T cells at 5 nM measured after 3 days in presence of beta-glucuronidase by soft agar colony formation assay. It is filed as functional, cell-based. The method in brief:
as §3

For another data set, the target named is Beta-glucuronidase (Escherichia coli (strain K12), UniProt P05804). Kind of data set: Prodrug conversion assessed as Escherichia coli beta-glucuronidase mediated MMAE formation after 5 hrs using albumin-conjugated compound by HPLC/HRMS analysis. Format: ADME. To be noted: isolated protein. The method in brief: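 Prodrug 0.49 mg.mL-1 was held in 5 % human serum albumin solution at 37 °C for 4 h to form the albumin adduct. The mixture was diluted 1:3 with 0.02 M phosphate buffer (pH 7), then E. coli β-glucuronidase was added. Analysis was by C18 HPLC coupled to ESI-HRMS in positive ion mode.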
Beta-glucuronidase, sequence (P05804 whole entry): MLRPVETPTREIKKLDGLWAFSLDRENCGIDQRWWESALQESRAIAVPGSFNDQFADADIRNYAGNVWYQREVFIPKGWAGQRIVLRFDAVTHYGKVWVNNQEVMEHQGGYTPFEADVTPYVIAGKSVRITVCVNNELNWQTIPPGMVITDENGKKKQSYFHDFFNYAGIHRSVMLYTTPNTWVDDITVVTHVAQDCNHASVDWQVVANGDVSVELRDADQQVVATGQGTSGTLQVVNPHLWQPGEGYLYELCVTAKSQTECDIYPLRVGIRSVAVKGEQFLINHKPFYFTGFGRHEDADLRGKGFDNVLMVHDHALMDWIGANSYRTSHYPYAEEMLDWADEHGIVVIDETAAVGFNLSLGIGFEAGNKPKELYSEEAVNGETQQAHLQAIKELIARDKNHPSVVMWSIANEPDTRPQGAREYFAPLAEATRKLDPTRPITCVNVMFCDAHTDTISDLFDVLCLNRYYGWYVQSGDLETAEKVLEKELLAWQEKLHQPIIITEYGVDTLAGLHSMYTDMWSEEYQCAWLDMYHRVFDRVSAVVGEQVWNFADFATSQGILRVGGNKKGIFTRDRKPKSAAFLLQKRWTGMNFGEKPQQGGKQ

Another data set deals with Albumin (Homo sapiens, UniProt P02768). The experiment in a line: Binding affinity to human serum albumin at 0.49 mg/ml after 4 hrs by HPLC/HRMS analysis. The settings on record: isolated protein.
Albumin, sequence (P02768 whole entry): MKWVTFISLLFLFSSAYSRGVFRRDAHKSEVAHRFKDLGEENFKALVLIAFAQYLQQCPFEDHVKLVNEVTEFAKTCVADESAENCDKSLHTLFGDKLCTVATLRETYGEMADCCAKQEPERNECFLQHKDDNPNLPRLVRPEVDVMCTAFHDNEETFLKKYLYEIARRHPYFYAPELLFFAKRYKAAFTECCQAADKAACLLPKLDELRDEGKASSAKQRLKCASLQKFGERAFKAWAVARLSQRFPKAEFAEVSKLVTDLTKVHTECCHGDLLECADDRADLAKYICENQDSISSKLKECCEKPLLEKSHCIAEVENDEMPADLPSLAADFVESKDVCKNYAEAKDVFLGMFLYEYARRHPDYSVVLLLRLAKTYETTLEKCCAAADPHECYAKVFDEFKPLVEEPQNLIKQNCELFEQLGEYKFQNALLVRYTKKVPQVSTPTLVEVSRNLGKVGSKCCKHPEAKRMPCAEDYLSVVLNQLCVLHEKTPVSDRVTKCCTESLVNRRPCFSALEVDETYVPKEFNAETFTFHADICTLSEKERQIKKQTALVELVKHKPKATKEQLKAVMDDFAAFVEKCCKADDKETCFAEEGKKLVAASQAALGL
In data set [5] the test system is LS174T. The experiment in a line: Antitumor activity against human LS174T cells xenografted in athymic Balb/c mouse assessed as tumor growth inhibition at 3 mg/kg, iv administered on day 17 and 24. It is filed as functional, organism-based. The method in brief: as §2
Data set [6] in a line: Toxicity in athymic Balb/c mouse xenografted with human LS174T cells assessed as effect on body weight at 3 mg/kg, iv administered on day 17 and 24 measured three times a week. It is filed as organism-based. To be noted: in vivo. The method in brief: as §1

Each structure is given as a SMILES string. Active and inactive are the calls of the source. No cut-off for these calls is given here.

Consider `CC[C@H](C)[C@@H]([C@@H](CC(=O)N1CCC[C@H]1[C@H](OC)[C@@H](C)C(=O)N[C@H](C)[C@@H](O)c1ccccc1)OC)N(C)C(=O)[C@@H](NC(=O)[C@H](C(C)C)N(C)C(=O)OC(Cc1cn(CCOCCOCCOCCOCCOCCOCCOCCOCCOCCOCCNC(=O)CCCCCN2C(=O)C=CC2=O)nn1)c1ccc(O[C@@H]2O[C@H](C(=O)O)[C@@H](O)[C@H](O)[C@H]2O)c([N+](=O)[O-])c1)C(C)C` (stereo not given in full), for which the Activity result in data set [1] is on record as “Non-Toxic”. Further, the TGI entry in the data set on LS174T [2] is “Active”. In the data set on LS174T [3], the inhibition result was “inactive”. Also, the inhibition entry with LS174T [4] was “Active”.

In the case of `CC[C@H](C)[C@@H]([C@@H](CC(=O)N1CCC[C@H]1[C@H](OC)[C@@H](C)C(=O)N[C@H](C)[C@@H](O)c1ccccc1)OC)N(C)C(=O)[C@@H](NC(=O)[C@H](C(C)C)N(C)C(=O)OCc1ccc(NC(=O)OC(Cc2cn(CCOCCOCCOCCOCCOCCOCCOCCOCCOCCOCCNC(=O)CCCCCN3C(=O)C=CC3=O)nn2)c2ccc(O[C@@H]3O[C@H](C(=O)O)[C@@H](O)[C@H](O)[C@H]3O)c([N+](=O)[O-])c2)c(COC(=O)N(C)[C@H](C(=O)N[C@H](C(=O)N(C)[C@@H]([C@@H](C)CC)[C@@H](CC(=O)N2CCC[C@H]2[C@H](OC)[C@@H](C)C(=O)N[C@H](C)[C@@H](O)c2ccccc2)OC)C(C)C)C(C)C)c1)C(C)C` (stereo not given in full), at Beta-glucuronidase, the Drug metabolism entry is “Metabolite_Detected”. Further, the Activity result is listed as “Active” on Albumin and “Non-Toxic” in data set [6]. For the same molecule, the inhibition entry in the data set with LS174T [3] is “inactive”. The TGI result with LS174T [5] is “Active”. Besides, in the data set on LS174T [4], the inhibition entry is “Active”.
